Molecules are shown by their SMILES.

For data set [1], the target named is Glutamate receptor ionotropic, NMDA 2B (Rattus norvegicus, UniProt Q00960). In words: Displacement of [3H]ifenprodil from NR2B receptor in rat cortical synaptic membranes. The data set is classed as cell membranes, Membrane. A general note: Loss of bound radioactivity is the signal in a displacement assay; it reports binding, not function.
The target in data set [2] is Glutamate receptor ionotropic, NMDA 2B (Rattus norvegicus) (UniProt Q00960). Nature of the data set: Binding affinity to NR2B receptor in rat cerebral cortex at 0.09 to 0.14 nM after 30 mins by autoradiography in presence of prazosin relative to control. It is filed as tissue-based. To be noted: tested as the 125I-labelled form. The method, boiled down: (§1)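 Rinsed three times 3 min in cold buffer with 1% BSA, dipped in cold water, air-dried, exposed to imaging plates; PSL per mm² in ROIs. Expressed as % control binding; at least triplicate slices from three rats.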

For data set [3] the target is unchanged. Nature of the data set: Binding affinity to NR2B receptor in rat hippocampus at 0.09 to 0.14 nM after 30 mins by autoradiography in presence of prazosin relative to control. The data set is classed as tissue-based. To be noted: tested as the 125I-labelled form. An outline of the steps: as §1
Data set [4] has the same target. Nature of the data set: Binding affinity to NR2B receptor in rat cerebellum at 0.09 to 0.14 nM after 30 mins by autoradiography in presence of prazosin relative to control. The data set is classed as tissue-based. Conditions: tested as the 125I-labelled form. The method, boiled down:
as §1

For data set [5] the target is unchanged. In words: Binding affinity to NR2B receptor in rat cerebral cortex at 0.09 to 0.14 nM after 30 mins by autoradiography in presence of DTG relative to control. It is filed as tissue-based. To be noted: tested as the 125I-labelled form. An outline of the steps:
as §1

Data set [6] has the same target. In words: Binding affinity to NR2B receptor in rat hippocampus at 0.09 to 0.14 nM after 30 mins by autoradiography in presence of DTG relative to control. The data set is classed as tissue-based. Conditions: tested as the 125I-labelled form. The method, boiled down: as §1
For data set [7] the target is unchanged. In words: Binding affinity to NR2B receptor in rat cerebellum at 0.09 to 0.14 nM after 30 mins by autoradiography in presence of DTG relative to control. The data set is classed as tissue-based. To be noted: tested as the 125I-labelled form. An outline of the steps: as §1
Data set [8] is described as follows: Octanol-buffer partition coefficient, log D of the compound at pH 7.4. The data set is classed as physicochemical.
The nature of data set [9]: Lipophilicity, log P of the compound. It is filed as physicochemical. To be noted: octanol/water.
Data set [10] has as its target Glutamate receptor ionotropic, NMDA 2B (Rattus norvegicus) (UniProt Q00960). In words: Binding affinity to NR2B receptor in rat cerebral cortex at 0.09 to 0.14 nM after 30 mins by autoradiography in presence of Ro-256981 relative to control. It is filed as tissue-based. To be noted: tested as the 125I-labelled form. An outline of the steps:
as §1

The target is the same in data set [11]. In words: Binding affinity to NR2B receptor in rat hippocampus at 0.09 to 0.14 nM after 30 mins by autoradiography in presence of Ro-256981 relative to control. The data set is classed as tissue-based. Conditions: tested as the 125I-labelled form. An outline of the steps:
as §1

Data set [12] shares this target. Nature of the data set: Binding affinity to NR2B receptor in rat cerebellum at 0.09 to 0.14 nM after 30 mins by autoradiography in presence of Ro-256981 relative to control. To be noted: tested as the 125I-labelled form. The data set is classed as tissue-based. An outline of the steps: as §1

Sequence of Glutamate receptor ionotropic, NMDA 2B (Rattus norvegicus) (Q00960 27-1482 limits assumed): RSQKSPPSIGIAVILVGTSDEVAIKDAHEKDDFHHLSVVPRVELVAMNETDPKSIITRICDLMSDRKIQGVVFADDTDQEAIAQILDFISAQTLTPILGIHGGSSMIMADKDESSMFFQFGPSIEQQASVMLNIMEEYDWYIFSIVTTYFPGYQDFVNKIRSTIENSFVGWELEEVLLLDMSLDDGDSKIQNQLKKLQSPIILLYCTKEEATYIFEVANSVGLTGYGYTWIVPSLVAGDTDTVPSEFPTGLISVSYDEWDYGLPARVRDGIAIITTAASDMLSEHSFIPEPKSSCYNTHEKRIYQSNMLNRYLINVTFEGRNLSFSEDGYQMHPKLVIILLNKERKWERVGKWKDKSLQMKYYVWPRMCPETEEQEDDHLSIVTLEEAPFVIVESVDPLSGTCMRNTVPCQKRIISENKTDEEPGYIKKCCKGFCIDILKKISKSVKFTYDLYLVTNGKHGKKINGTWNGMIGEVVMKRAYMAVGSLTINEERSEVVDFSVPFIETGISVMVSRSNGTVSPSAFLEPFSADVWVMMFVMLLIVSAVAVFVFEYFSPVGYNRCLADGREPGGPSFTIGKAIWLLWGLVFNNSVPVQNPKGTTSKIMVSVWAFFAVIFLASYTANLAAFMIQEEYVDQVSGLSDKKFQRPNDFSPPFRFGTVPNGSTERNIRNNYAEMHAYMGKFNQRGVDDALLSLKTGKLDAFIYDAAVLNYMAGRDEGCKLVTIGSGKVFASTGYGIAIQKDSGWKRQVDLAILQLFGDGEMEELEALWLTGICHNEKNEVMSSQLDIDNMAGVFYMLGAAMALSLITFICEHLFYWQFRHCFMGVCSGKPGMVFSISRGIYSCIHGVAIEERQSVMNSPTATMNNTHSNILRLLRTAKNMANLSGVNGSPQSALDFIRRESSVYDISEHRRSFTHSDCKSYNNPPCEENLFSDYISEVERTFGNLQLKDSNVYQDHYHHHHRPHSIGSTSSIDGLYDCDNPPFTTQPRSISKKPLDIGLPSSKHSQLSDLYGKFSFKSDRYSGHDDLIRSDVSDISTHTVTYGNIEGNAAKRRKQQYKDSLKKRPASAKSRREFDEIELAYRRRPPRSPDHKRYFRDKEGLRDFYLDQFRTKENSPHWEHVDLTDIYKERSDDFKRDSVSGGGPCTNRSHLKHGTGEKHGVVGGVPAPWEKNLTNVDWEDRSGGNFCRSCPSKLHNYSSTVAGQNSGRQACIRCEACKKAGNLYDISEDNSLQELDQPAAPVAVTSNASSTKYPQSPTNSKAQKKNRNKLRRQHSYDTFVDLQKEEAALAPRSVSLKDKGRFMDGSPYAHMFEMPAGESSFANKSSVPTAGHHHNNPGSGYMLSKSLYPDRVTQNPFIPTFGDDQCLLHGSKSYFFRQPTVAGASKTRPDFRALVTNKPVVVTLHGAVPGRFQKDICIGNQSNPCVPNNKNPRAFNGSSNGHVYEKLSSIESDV
Sequence of Glutamate receptor ionotropic, NMDA 2B (Q00960 whole entry): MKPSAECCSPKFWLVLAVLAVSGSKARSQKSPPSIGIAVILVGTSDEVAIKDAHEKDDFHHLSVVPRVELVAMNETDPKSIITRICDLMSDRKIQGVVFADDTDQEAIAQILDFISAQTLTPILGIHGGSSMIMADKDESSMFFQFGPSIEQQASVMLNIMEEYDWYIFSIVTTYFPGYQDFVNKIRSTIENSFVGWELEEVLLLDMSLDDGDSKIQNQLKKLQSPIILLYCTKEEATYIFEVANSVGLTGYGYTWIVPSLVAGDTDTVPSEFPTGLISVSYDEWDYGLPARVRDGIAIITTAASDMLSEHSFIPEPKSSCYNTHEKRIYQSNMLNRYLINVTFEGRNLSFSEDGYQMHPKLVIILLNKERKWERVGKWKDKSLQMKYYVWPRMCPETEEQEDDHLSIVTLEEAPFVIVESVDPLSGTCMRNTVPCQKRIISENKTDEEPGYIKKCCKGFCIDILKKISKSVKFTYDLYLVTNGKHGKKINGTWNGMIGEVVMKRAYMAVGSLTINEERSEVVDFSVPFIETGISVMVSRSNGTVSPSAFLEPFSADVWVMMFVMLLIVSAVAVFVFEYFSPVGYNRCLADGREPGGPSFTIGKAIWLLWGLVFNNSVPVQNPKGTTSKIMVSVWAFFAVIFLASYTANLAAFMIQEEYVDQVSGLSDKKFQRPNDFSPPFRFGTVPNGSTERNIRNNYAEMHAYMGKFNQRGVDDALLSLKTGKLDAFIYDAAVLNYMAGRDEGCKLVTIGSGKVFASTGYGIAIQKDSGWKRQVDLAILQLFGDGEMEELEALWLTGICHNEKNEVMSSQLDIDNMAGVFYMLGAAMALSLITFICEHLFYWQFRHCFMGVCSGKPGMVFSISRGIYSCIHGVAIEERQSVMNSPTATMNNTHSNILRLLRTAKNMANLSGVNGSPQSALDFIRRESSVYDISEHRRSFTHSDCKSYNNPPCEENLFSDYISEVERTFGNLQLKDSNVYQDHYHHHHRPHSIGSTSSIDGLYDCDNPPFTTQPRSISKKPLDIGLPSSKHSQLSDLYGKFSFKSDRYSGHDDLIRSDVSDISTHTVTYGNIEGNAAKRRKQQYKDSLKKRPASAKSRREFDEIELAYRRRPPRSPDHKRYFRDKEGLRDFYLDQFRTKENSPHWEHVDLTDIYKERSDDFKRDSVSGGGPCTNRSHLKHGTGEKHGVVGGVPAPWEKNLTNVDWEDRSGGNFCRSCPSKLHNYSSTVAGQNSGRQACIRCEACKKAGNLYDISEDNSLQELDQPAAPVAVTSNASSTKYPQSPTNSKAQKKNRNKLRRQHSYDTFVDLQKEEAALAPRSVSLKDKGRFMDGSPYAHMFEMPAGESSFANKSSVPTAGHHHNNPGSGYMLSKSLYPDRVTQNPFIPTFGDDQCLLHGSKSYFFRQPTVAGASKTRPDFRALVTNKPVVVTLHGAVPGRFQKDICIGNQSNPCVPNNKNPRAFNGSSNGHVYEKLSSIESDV

The Ki is a dissociation constant, usually derived from enzyme kinetics or from competition with a known ligand. The low end stands for a stronger hold on the target, the high end for a looser hold on the target. For the compound `Oc1ccc2nc(CN3CCC(Cc4ccccc4)CC3)[nH]c2c1`, the Ki in [1] came to 3.09 nM.

A word on the logD: it is lipophilicity at a set pH, counting ionised and neutral species. High values mean higher lipophilicity, low ones lower lipophilicity. One may read the logP as a log measure of how a compound divides between an organic and an aqueous phase. The low end stands for a more hydrophilic compound, the high end for a more lipophilic compound. Take `Oc1ccc2nc(CN3CCC(Cc4ccc(I)cc4)CC3)[nH]c2c1`: the Activity in [2] is 95.6%; in data set [3], 92.6%; in data set [4], 103%; in data set [5], 93.5%; in data set [6], 105%; in data set [7], 101%. For the same compound, the Activity in data set [10] was determined as 58.3%; in [11], 50.9%; in data set [12], 91.8%. This compound also had a Ki in data set [1] of 7.28 nM. In data set [8], this compound displayed a logD of 3.95. In addition, the logP in data set [9] came out at 3.95.

`Oc1ccc2nc(CN3CCC(Oc4ccc(I)cc4)CC3)[nH]c2c1` had a Ki in data set [1] of 32.5 nM. The compound also came in with a logD in [8] of 3.74.

(Values after ChEMBL document CHEMBL1268917, “Synthesis and biological evaluation of radio-iodinated benzimidazoles as SPECT imaging agents for NR2B subtype of NMDA receptor” (Bioorg Med Chem, 2010).)
